Drawing on ChEMBL document CHEMBL4706580, “4-Amino-1,2,4-triazole-3-thione-derived Schiff bases as metallo-β-lactamase inhibitors” (Eur J Med Chem, 2020), this text covers inhibition, Ki and inhibition zone (IZ) for 13 compounds.

Experiment [1] is described as follows: Inhibition of beta-lactamase CphA (unknown origin) expressed in Escherichia coli BL21(DE3) using imipenem as substrate by measuring substrate hydrolysis at 200 uM by spectrophotometric analysis.
Experiment [2] is described as follows: Inhibition of beta-lactamase CphA (unknown origin) expressed in Escherichia coli BL21(DE3) using imipenem as substrate by measuring substrate hydrolysis at 100 uM by spectrophotometric analysis. An outline of the steps:
(§1)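 Enzyme 0.2–0.8 nM in 15 mM cacodylate pH 6.5, no added zinc, pre-incubated 30 min at 21 °C with inhibitor (100 μM screen). Imipenem substrate added from 10 mM stock; hydrolysis at 300 nm, 30 °C. Residual activity vs three uninhibited samples; Ki (1–100 μM inhibitor) by Hanes linearization, competitive model. Triplicate.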

Experiment [3] can be described thus: Inhibition of beta-lactamase L1 (unknown origin) expressed in Escherichia coli BL21(DE3) using nitrocefin as substrate by measuring substrate hydrolysis at 100 uM preincubated for 30 mins by spectrophotometric analysis. Summed up:
(§2)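 Enzyme 0.2–0.8 nM in 25 mM HEPES pH 7.5 with 50 μM ZnCl2 final, pre-incubated 30 min at 21 °C with inhibitor (100 μM screen). Nitrocefin 100 μM final, read at 482 nm, 30 °C. Residual activity vs three uninhibited samples; Ki (1–100 μM inhibitor) from Hanes linearization, competitive model. Triplicate.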

A short description of experiment [4]: Inhibition of beta-lactamase VIM4 (unknown origin) expressed in Escherichia coli BL21(DE3) using imipenem as substrate by measuring substrate hydrolysis at 100 uM by spectrophotometric analysis. Summed up: (§3)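 Purified enzyme (overproduced in E. coli BL21(DE3), pET-9a; ion-exchange and gel filtration), 1-70 nM final. Reporter substrate 150 μM imipenem, read at 300 nm, 30 °C, 50 mM HEPES pH 7.5. Single-point screen at 100 or 200 μM; Ki from v0/vi vs [I] (0.5–1,000 μM final) assuming competitive inhibition, or Dixon plot. Triplicate.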

The nature of experiment [5]: Inhibition of beta-lactamase IMP-1 (unknown origin) expressed in Escherichia coli BL21(DE3) using imipenem as substrate by measuring substrate hydrolysis at 100 uM by spectrophotometric analysis. An outline of the steps:
as §3

Experiment [6] in a line: Inhibition of beta-lactamase NDM1 (unknown origin) expressed in Escherichia coli BL21(DE3) using cefotaxime/nitrocefin as substrate by measuring substrate hydrolysis at 200 uM by spectrophotometric analysis.
Experiment [7] in a line: Inhibition of beta-lactamase VIM2 (unknown origin) expressed in Escherichia coli BL21(DE3) using imipenem as substrate by measuring substrate hydrolysis at 100 uM by spectrophotometric analysis. An outline of the steps: as §3
Experiment [8] in a line: Inhibition of beta-lactamase L1 (unknown origin) expressed in Escherichia coli BL21(DE3) using nitrocefin as substrate by measuring substrate hydrolysis at 200 uM preincubated for 30 mins by spectrophotometric analysis.
Experiment [9] is described as follows: Inhibition of beta-lactamase NDM1 (unknown origin) expressed in Escherichia coli BL21(DE3) using cefotaxime/nitrocefin as substrate by measuring substrate hydrolysis at 100 uM by spectrophotometric analysis.
A short description of experiment [10]: Inhibition of beta-lactamase CphA (unknown origin) expressed in Escherichia coli BL21(DE3) using imipenem as substrate by measuring substrate hydrolysis by spectrophotometric analysis. An outline of the steps: as §1
Experiment [11] can be described thus: Inhibition of beta-lactamase IMP-1 (unknown origin) expressed in Escherichia coli LZ2310 assessed as potentiation of ceftazidime antibacterial activity by measuring ceftazidime induced diameter of inhibition zone at 40 uM incubated for 18 hrs by disk diffusion method (reference value: 9 mm). Summed up:
(§4)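 Efflux-deficient E. coli LZ2310 (NorE, MdfA, AcrA knocked out) carrying pLB-II with the cloned MBL gene. Mueller-Hinton, CLSI disk diffusion; antibiotic disks (30 µg cefoxitin for VIM-2, 10 µg ampicillin for VIM-4, 30 µg ceftazidime for NDM-1/IMP-1) loaded with inhibitor in DMSO (≤15 µL). Zone diameter after 18 h, 35 ± 1 °C; DMSO and 220 µg EDTA controls. Triplicate.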
A general note: A growth-free zone around the sample is the usual read-out of agar diffusion tests.

The nature of experiment [12]: Inhibition of beta-lactamase VIM4 (unknown origin) expressed in Escherichia coli BL21(DE3) using imipenem as substrate by measuring substrate hydrolysis by spectrophotometric analysis. Summed up: as §3
A short description of experiment [13]: Inhibition of beta-lactamase VIM2 (unknown origin) expressed in Escherichia coli BL21(DE3) using imipenem as substrate by measuring substrate hydrolysis at 200 uM by spectrophotometric analysis. Summed up: as §3
Experiment [14] in a line: Inhibition of beta-lactamase VIM-2 (unknown origin) expressed in Escherichia coli LZ2310 assessed as potentiation of cefoxitin antibacterial activity by measuring cefoxitin induced diameter of inhibition zone at 40 uM incubated for 18 hrs by disk diffusion method (reference value: 14 mm). Summed up: as §4
Experiment [15] is described as follows: Inhibition of beta-lactamase L1 (unknown origin) expressed in Escherichia coli BL21(DE3) using nitrocefin as substrate by measuring substrate hydrolysis preincubated for 30 mins by spectrophotometric analysis. Summed up:
as §2

A short description of experiment [16]: Inhibition of beta-lactamase IMP-1 (unknown origin) expressed in Escherichia coli BL21(DE3) using imipenem as substrate by measuring substrate hydrolysis by spectrophotometric analysis. An outline of the steps:
as §3

A short description of experiment [17]: Inhibition of beta-lactamase VIM-4 (unknown origin) expressed in Escherichia coli LZ2310 assessed as potentiation of ampicillin antibacterial activity by measuring ampicillin induced diameter of inhibition zone at 40 uM incubated for 18 hrs by disk diffusion method (reference value: 6 mm). Summed up:
as §4

Experiment [18] is described as follows: Inhibition of beta-lactamase VIM4 (unknown origin) expressed in Escherichia coli BL21(DE3) using imipenem as substrate by measuring substrate hydrolysis at 200 uM by spectrophotometric analysis. An outline of the steps: as §3
The nature of experiment [19]: Inhibition of beta-lactamase NDM-1 (unknown origin) expressed in Escherichia coli LZ2310 assessed as potentiation of ceftazidime antibacterial activity by measuring ceftazidime induced diameter of inhibition zone at 40 uM incubated for 18 hrs by disk diffusion method (reference value: 15 mm). An outline of the steps: as §4
The nature of experiment [20]: Inhibition of beta-lactamase VIM2 (unknown origin) expressed in Escherichia coli BL21(DE3) using imipenem as substrate by measuring substrate hydrolysis by spectrophotometric analysis. An outline of the steps: as §3
Experiment [21] can be described thus: Inhibition of beta-lactamase NDM1 (unknown origin) expressed in Escherichia coli BL21(DE3) using cefotaxime/nitrocefin as substrate by measuring substrate hydrolysis by spectrophotometric analysis. Summed up: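 His-tagged enzyme from E. coli BL21(DE3) pET-15b, affinity-purified, 1-70 nM final. Reporter substrate 120 μM cefotaxime (260 nm) or 100 μM nitrocefin (482 nm), 30 °C, 50 mM HEPES pH 7.5. Inhibitor 0.5–1,000 μM final; competitive Ki from v0/vi vs [I] slope or Dixon plot. Triplicate.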

A short description of experiment [22]: Inhibition of beta-lactamase IMP-1 (unknown origin) expressed in Escherichia coli BL21(DE3) using imipenem as substrate by measuring substrate hydrolysis at 200 uM by spectrophotometric analysis. Summed up:
as §3

The structures appear in SMILES notation. Activity calls are given as the source filed them. No cut-off for these calls is given here.

Consider `O=C(O)c1ccccc1/C=N/n1c(-c2ccncc2)n[nH]c1=S`, for which the inhibition result in experiment [1] and in experiment [2] was “inactive” each time. Besides, the inhibition is 32% in experiment [3], 73% in [4], 45% in [5] and 50% in experiment [6].
Take `Cc1ccccc1-c1n[nH]c(=S)n1/N=C/c1ccccc1O`: the inhibition result in [1], in experiment [2], in experiment [3], in [6], in experiment [8] and in experiment [9] was “inactive” throughout. Moreover, the inhibition in experiment [4] came to 38%; in experiment [5], 41%; in [7] it was 62%.
As for `S=c1[nH]nc(-c2cccc3ccccc23)n1/N=C/c1ccc(OCc2ccccc2)cc1`, the Ki came to 4 µM in [10], 2.4 µM in experiment [12], 30 µM in experiment [15] and 0.1 µM in experiment [16]. Further, the inhibition result in experiment [7], in experiment [6], in experiment [13] and in [9] was “inactive” throughout. Besides, the results for the inhibition zone (IZ) in [11] and in experiment [14] were 9 mm and 14 mm, respectively.
For `Cc1ccccc1-c1n[nH]c(=S)n1/N=C/c1ccccc1[N+](=O)[O-]`, the Ki in [10] was 5 µM; in experiment [12], 2.4 µM; in experiment [15], 30 µM; in experiment [16] it was 11 µM. The inhibition entry in experiment [7], in [6], in [13] and in [9] was “inactive” in each case. The inhibition zone (IZ) in experiment [11] was 9 mm; in [17], 6 mm.
For `Oc1ccc(/C=N/n2c(COc3ccc4ccccc4c3)n[nH]c2=S)c(O)c1`, the inhibition result in experiment [1], in experiment [2], in experiment [6] and in [9] was “inactive” throughout. In addition, the inhibition in experiment [3] turned out to be 40%; in experiment [4], 60%; in experiment [5], 33%; in experiment [7] it was 30%.
`S=c1[nH]nc(CC(c2ccccc2)c2ccccc2)n1/N=C/c1ccc(OCc2ccccc2)cc1`: the inhibition in experiment [2] and in experiment [5] was 30% throughout. The inhibition entry in experiment [3], in [4], in [18], in [7], in experiment [13] and in experiment [8] was “inactive” throughout. In addition, the inhibition zone (IZ) in experiment [19] is 15 mm.
`Oc1ccc(/C=N/n2c(Cc3ccccc3)n[nH]c2=S)c(O)c1`: the inhibition entry in [1], in [2], in experiment [6] and in experiment [9] was “inactive” throughout. In addition, the inhibition in experiment [3] turned out to be 46%; in [4], 47%; in [5], 37%; in [7] it was 30%.
Take `Cc1ccccc1-c1n[nH]c(=S)n1/N=C/c1cccc(-c2cccc(C(=O)O)c2)c1`: the inhibition constant (Ki) turned out to be 40 µM in experiment [10]; 0.3 µM in experiment [12]; 0.9 µM in experiment [15]; 9 µM in experiment [16]; 1.1 µM in [20]. Further, the inhibition entry in experiment [6] and in experiment [9] was “inactive” throughout. The inhibition zone (IZ) in experiment [11] was found to be 9 mm; in [14], 14 mm; in experiment [17] it was 6 mm.
In the case of `O=C(O)c1ccccc1/C=N/n1c(C(c2ccccc2)c2ccccc2)n[nH]c1=S`, the inhibition constant (Ki) is 13 µM in experiment [10], 4.1 µM in experiment [21], 9 µM in experiment [12] and 0.1 µM in experiment [15]. Moreover, the inhibition result in [5] and in [22] was “inactive” each time. The inhibition zone (IZ) worked out at 9 mm in experiment [11], 14 mm in experiment [14] and 15 mm in [19].
In experiment [3], `S=c1[nH]nc(-c2ccc(Cl)cc2)n1/N=C/c1ccc(OCc2ccccc2)cc1` came in with an inhibition of 40%. Moreover, the inhibition entry in experiment [4], in experiment [5], in experiment [18], in [7], in experiment [13] and in experiment [22] was “inactive” in each case. This compound registered an inhibitory constant (Ki) in [21] of 4.1 µM. Also, in experiment [19], the inhibition zone (IZ) amounted to 15 mm.
`Cc1ccccc1-c1n[nH]c(=S)n1/N=C/c1ccc(C(=O)O)cc1`: the inhibitory constant (Ki) in experiment [10] worked out at 31 µM; in experiment [16] it was 11 µM; in experiment [20] it was 11 µM. The values for the inhibition in experiment [3] and in experiment [4] were 59% and 57%, respectively. Also, the inhibition entry in experiment [6] and in [9] was “inactive” throughout. The values for the inhibition zone (IZ) in experiment [11] and in experiment [14] were 9 mm and 14 mm, respectively.
Regarding `COc1ccc(/C=N/n2c(-c3ccccc3C)n[nH]c2=S)c(O)c1`, the inhibition constant Ki in [10] is 32 µM; in experiment [16], 9 µM. In addition, the inhibition came out at 55% in experiment [3], 55% in experiment [4], 58% in experiment [7] and 32% in experiment [9]. The inhibition zone (IZ) in experiment [11] came to 9 mm.
Consider `Oc1ccc(/C=N/n2c(-c3cccc4ccccc34)n[nH]c2=S)c(O)c1`, for which the inhibition constant (Ki) was 4 µM in experiment [10], 2 µM in [15] and 10 µM in experiment [16]. The inhibition in experiment [4] is 32%. The inhibition entry in experiment [7], in experiment [6], in [13] and in experiment [9] was “inactive” in each case. The inhibition zone (IZ) in experiment [11] came to 10 mm; in experiment [17], 6 mm.

The inhibition is the percentage by which the read-out fell short of the control. By Ki is commonly meant the dissociation constant of the complex between target and ligand, obtained from inhibition or displacement. The low end stands for tighter binding, the high end for weaker binding.
